Assays:
Mus musculus [1] = assay: BDF1 male mice were administered with 129 mg/kg intraperitoneally and percent change in iron levels was determined in Feces; type: functional; conditions: route intraperitoneal
Procedure, shortened: (§1)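 Male BDF1 mice made iron-overloaded by transfusion of washed, heat-treated (50 °C, 30 min) canine red cells. Dosing began 2 days after the last transfusion, once daily for 7 days, in distilled water or 2% Polysorbate 80 suspension. Daily group urine was collected. Pooled feces were digested in 1 N HCl (90 °C, 30 min). Liver and spleen were homogenized in saline. Iron was measured by atomic absorption and expressed as % change vs transfused controls.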

Mus musculus [2] = assay: BDF1 male mice were administered with 129 mg/kg intraperitoneally and percent change in iron levels was determined in Liver; type: functional; conditions: route intraperitoneal; procedure, shortened: as §1
Mus musculus [3] = assay: BDF1 male mice were administered with 129 mg/kg intraperitoneally and percent change in iron levels was determined in Urine; type: functional; conditions: route intraperitoneal; procedure, shortened: as §1
Mus musculus [4] = assay: BDF1 male mice were administered with 129 mg/kg intraperitoneally and number of survivors was determined out 10 tested; type: functional; conditions: route intraperitoneal
Procedure, shortened: (§2)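 Male BDF1 mice were iron-loaded by transfusion of canine red cells. The cells were heparinised, washed twice in isotonic saline and heated at 50 °C for 30 min. Dosing started two days after the last transfusion, once daily for 7 consecutive days. Compounds were given in distilled water or as a fine aqueous suspension with Polysorbate 80 (2% final). Toxic signs were recorded daily and survivors counted per group.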

Mus musculus [5] = assay: BDF1 male mice were administered with 129 mg/kg intraperitoneally and percent change in iron levels was determined in Spleen; type: functional; conditions: route intraperitoneal; procedure, shortened: as §1
Mus musculus [6] = assay: BDF1 male mice were administered with 300 mg/kg intraperitoneally and percent change in iron levels was determined in Feces; type: functional; conditions: route intraperitoneal
Procedure, shortened: (§3)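 Male BDF1 mice were hypertransfused with washed, heat-treated (50 °C, 30 min) canine red cells. Starting 2 days after the last transfusion, they received one ip injection daily for 7 days, in distilled water or an aqueous suspension with Polysorbate 80 (2% final). Group urine was collected every 24 h. Feces were digested in 1 N HCl (90 °C, 30 min, triplicate). Liver and spleen were homogenized. Iron was measured by atomic absorption and reported as % change vs transfused controls.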

Mus musculus [7] = assay: BDF1 male mice were administered with 300 mg/kg intraperitoneally and percent change in iron levels was determined in Spleen; type: functional; conditions: route intraperitoneal; procedure, shortened: as §3
Mus musculus [8] = assay: BDF1 male mice were administered with 300 mg/kg intraperitoneally and percent change in iron levels was determined in Urine; type: functional; conditions: route intraperitoneal; procedure, shortened: as §3
Mus musculus [9] = assay: BDF1 male mice were administered with 300 mg/kg intraperitoneally and percent change in iron levels was determined in liver; type: functional; conditions: route intraperitoneal; procedure, shortened: as §3
Mus musculus [10] = assay: BDF1 male mice were administered with 300 mg/kg intraperitoneally and number of survivors was determined out of 10 tested; type: functional; conditions: route intraperitoneal; procedure, shortened: as §2
[11] = Compound was evaluated for lethal dose after intraperitoneal administration using iron overload rat model; type: toxicity, organism-based; conditions: in vivo, ip
Rattus norvegicus [12] = assay: Percent change in iron levels was determined in feces using iron overload rat model where the route of administration is Intraperitoneal; type: ADME, organism-based; conditions: in vivo, ip
Rattus norvegicus [13] = assay: Percent change in iron levels was determined in urine using iron overload rat model where the route of administration is Intraperitoneal; type: ADME, organism-based; conditions: in vivo, ip
Rattus norvegicus [14] = assay: Percent change in iron levels was determined in urine using iron overload rat model where the route of administration is Peroral; type: ADME, organism-based; conditions: in vivo, po
Rattus norvegicus [15] = assay: Percent change in iron levels was determined in feces using iron overload rat model where the route of administration is Peroral; type: ADME, organism-based; conditions: in vivo, po
Mus musculus [16] = assay: BDF1 male mice were administered with 200 mg/kg intraperitoneally and percent change in iron levels was determined in Feces; type: functional; conditions: route intraperitoneal; procedure, shortened: as §1
Mus musculus [17] = assay: BDF1 male mice were administered with 200 mg/kg intraperitoneally and percent change in iron levels was determined in Spleen; type: functional; conditions: route intraperitoneal; procedure, shortened: as §1
Mus musculus [18] = assay: BDF1 male mice were administered with 200 mg/kg intraperitoneally and percent change in iron levels was determined in Urine; type: functional; conditions: route intraperitoneal; procedure, shortened: as §1
Mus musculus [19] = assay: BDF1 male mice were administered with 200 mg/kg intraperitoneally and percent change in iron levels was determined in liver; type: functional; conditions: route intraperitoneal; procedure, shortened: as §1
Mus musculus [20] = assay: BDF1 male mice were administered with 100 mg/kg intraperitoneally and percent change in iron levels was determined in Feces; type: functional; conditions: route intraperitoneal; procedure, shortened: as §1
Mus musculus [21] = assay: BDF1 male mice were administered with 100 mg/kg intraperitoneally and percent change in iron levels was determined in Liver; type: functional; conditions: route intraperitoneal; procedure, shortened: as §1
Mus musculus [22] = assay: BDF1 male mice were administered with 100 mg/kg intraperitoneally and percent change in iron levels was determined in Spleen; type: functional; conditions: route intraperitoneal; procedure, shortened: as §1
Mus musculus [23] = assay: BDF1 male mice were administered with 100 mg/kg intraperitoneally and percent change in iron levels was determined in Urine; type: functional; conditions: route intraperitoneal; procedure, shortened: as §1
Mus musculus [24] = assay: BDF1 male mice were administered with 100 mg/kg intraperitoneally and number of survivors was determined out of 10 tested; type: functional; conditions: route intraperitoneal; procedure, shortened: as §2
Mus musculus [25] = assay: BDF1 male mice were administered with 200 mg/kg intraperitoneally and number of survivors was determined out of 10 tested; type: functional; conditions: route intraperitoneal; procedure, shortened: as §2

## O=C([O-])CN(CCN(CC(=O)[O-])c1ccccc1O)c1ccccc1O.[Li+].[Li+]
Mus musculus [1]
  Iron change: -38%
Mus musculus [2]
  Iron change: -49%
Mus musculus [3]
  Iron change: 28%
Mus musculus [4]
  No. of survivors: 9
Mus musculus [5]
  Iron change: -7%

## O=C(O)CN(Cc1ccccc1O)CC(O)CN(CC(=O)O)Cc1ccccc1O
Mus musculus [6]
  Iron change: -32%
Mus musculus [7]
  Iron change: 6%
Mus musculus [8]
  Iron change: 127%
Mus musculus [9]
  Iron change: -50%
Mus musculus [10]
  No. of survivors: 10
[11]
  LD50: ≥ 800 mg/kg
Rattus norvegicus [12]
  Iron change: 255%
Rattus norvegicus [13]
  Iron change: 118%
Rattus norvegicus [14]
  Iron change: 30%
Rattus norvegicus [15]
  Iron change: 20%

## O=C([O-])CN(CCN(CC(=O)[O-])c1ccccc1O)c1ccccc1O.[Na+].[Na+]
Mus musculus [16]
  Iron change: -15%
Mus musculus [17]
  Iron change: 22%
Mus musculus [18]
  Iron change: 143%
Mus musculus [19]
  Iron change: -22%
Mus musculus [20]
  Iron change: 3%
Mus musculus [21]
  Iron change: -22%
Mus musculus [22]
  Iron change: 7%
Mus musculus [23]
  Iron change: 106%
Mus musculus [24]
  No. of survivors: 10
Mus musculus [25]
  No. of survivors: 5
